{"source": "paper PMC3005847", "about": "(Biochemistry, 2010)", "key": {"[1]": {"target": "T1, T. foetus IMPDH E323A (Tritrichomonas foetus, UniProt P50097, E323A)", "T1 sequence (P50097 1-503 E323A)": "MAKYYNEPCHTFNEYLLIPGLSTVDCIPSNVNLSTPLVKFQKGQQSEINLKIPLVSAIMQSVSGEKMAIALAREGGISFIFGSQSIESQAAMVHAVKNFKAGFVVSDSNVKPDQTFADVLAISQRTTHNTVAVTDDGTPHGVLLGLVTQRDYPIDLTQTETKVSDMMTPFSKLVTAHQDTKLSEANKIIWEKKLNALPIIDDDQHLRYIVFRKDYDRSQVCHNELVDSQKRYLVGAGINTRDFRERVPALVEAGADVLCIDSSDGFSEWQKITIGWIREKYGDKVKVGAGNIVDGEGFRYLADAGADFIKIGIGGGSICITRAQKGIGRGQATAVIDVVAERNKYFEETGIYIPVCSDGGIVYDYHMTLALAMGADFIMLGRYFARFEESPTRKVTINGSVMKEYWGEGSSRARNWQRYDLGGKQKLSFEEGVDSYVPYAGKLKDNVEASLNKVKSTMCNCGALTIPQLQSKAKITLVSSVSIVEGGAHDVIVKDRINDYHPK", "experiment": "Steady-state kinetics, E323A", "format": "biochemical", "conditions": "read-out: Km NAD^+, pH 8.0, 25 °C"}, "[2]": {"target": "T2, T. foetus IMPDH Q324A (Tritrichomonas foetus, UniProt P50097, Q324A)", "T2 sequence (P50097 1-503 Q324A)": "T1 sequence (P50097 1-503 E323A) with A323E, Q324A", "experiment": "Steady-state kinetics, Q324A", "format": "biochemical"}, "[3]": {"target": "T3, T. foetus IMPDH wild-type (Tritrichomonas foetus, UniProt P50097)", "conditions": "cited from earlier work"}, "[4]": {"target": "T4, T. foetus IMPDH R322E (Tritrichomonas foetus, UniProt P50097, R322E)", "T4 sequence (P50097 1-503 R322E)": "T1 sequence (P50097 1-503 E323A) with R322E, A323E", "experiment": "Steady-state kinetics, R322E", "format": "biochemical", "conditions": "read-out: Km NAD^+, pH 8.0, 25 °C", "outline": "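Mutant enzyme was expressed in IMPDH-deficient E. coli H712 and IMP-affinity purified. Assay buffer was 50 mM Tris-Cl pH 8.0, 100 mM KCl, 1 mM DTT, at 25 °C. NADH production was monitored at 340 nm (ε = 6.22 mM−1cm−1). Initial velocities were fitted to Michaelis–Menten or to a form with uncompetitive substrate inhibition, giving Km.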"}, "[5]": {"target": "T3, T. foetus IMPDH wild-type", "experiment": "Equilibrium dissociation constant by intrinsic protein fluorescence, wild-type", "format": "binding", "conditions": "corrected for non-specific quenching, assay buffer, 25 °C"}, "[6]": {"target": "T5, T. foetus IMPDH R322A (Tritrichomonas foetus, UniProt P50097, R322A)", "T5 sequence (P50097 1-503 R322A)": "T1 sequence (P50097 1-503 E323A) with R322A, A323E", "experiment": "Steady-state kinetics, R322A", "format": "biochemical", "conditions": "read-out: Km NAD^+, pH 8.0, 25 °C"}, "[7]": {"target": "T4, T. foetus IMPDH R322E", "experiment": "Equilibrium dissociation constant by intrinsic protein fluorescence, R322E", "format": "binding", "conditions": "assay buffer, 25 °C", "outline": "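NAD+ titrated into 0.2–0.3 µM R322E enzyme. The enzyme was expressed in IMPDH-deficient E. coli H712 and IMP-affinity purified. Assay buffer was 50 mM Tris-Cl pH 8.0, 100 mM KCl, 1 mM DTT, at 25 °C. Intrinsic protein fluorescence read at ex 295 / em 344 nm, corrected for inner-filter effect. Nonspecific quenching measured by titrating ligand into L-tryptophan. Kd taken from the corrected binding curve.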"}, "[8]": {"target": "T4, T. foetus IMPDH R322E", "experiment": "Multiple-inhibitor kinetics with tiazofurin and ADP, R322E", "format": "biochemical", "conditions": "R322E relative to wild-type", "outline": "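Mutant enzymes were expressed in IMPDH-lacking E. coli H712 and purified by IMP-affinity chromatography. Tiazofurin and ADP were varied together in assay buffer (50 mM Tris-Cl pH 8.0, 100 mM KCl, 1 mM DTT) at 25 °C. NADH formation was followed at 340 nm. Initial velocities were fitted to a two-inhibitor equation giving Ki, Kj and interaction constant α.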"}}, "note": "Changes are numbered by the printed parent chain."}
{"smiles": "NC(=O)c1ccc[n+]([C@@H]2O[C@H](COP(=O)([O-])OP(=O)(O)OC[C@H]3O[C@@H](n4cnc5c(N)ncnc54)[C@H](O)[C@@H]3O)[C@@H](O)[C@H]2O)c1", "note": "[NAD^+]", "values": [{"measurement": "Km", "setting": "[1]", "result": "300 ± 20", "unit": "µM"}, {"measurement": "Km", "setting": "[2]; read-out: Km NAD^+, pH 8.0, 25 °C", "result": "120 ± 20", "unit": "µM"}, {"measurement": "Kii NAD^+", "setting": "[2]; uncompetitive substrate inhibition, pH 8.0, 25 °C", "result": "2.4 ± 0.3", "unit": "mM"}, {"measurement": "Km", "setting": "[3]; read-out: Km NAD^+", "result": "150 ± 30", "unit": "µM"}, {"measurement": "Kii NAD^+", "setting": "[3]; uncompetitive substrate inhibition", "result": "7 ± 2", "unit": "mM"}, {"measurement": "Km", "setting": "[4]", "result": "2600 ± 700", "unit": "µM"}, {"measurement": "Kd", "setting": "[5]", "result": "27 ± 6", "unit": "µM"}, {"measurement": "Km", "setting": "[6]", "result": "910 ± 90", "unit": "µM"}, {"measurement": "Kd", "setting": "[7]", "result": "37 ± 10", "unit": "µM"}]}
{"smiles": "NC(=O)c1csc([C@@H]2O[C@H](CO)[C@@H](O)[C@H]2O)n1", "note": "[TAZ, tiazofurin]", "values": [{"measurement": "Decrease in affinity of tiazofurin caused by the mutation (factor)", "setting": "[8]", "result": "> 3"}]}
